Experimental data as given in PubChem BioAssay AID1746 (Sanford-Burnham Center for Chemical Genomics, 2009).

System: Primary human hepatocytes, TRAIL cytotoxicity, ATPlite, 24 h
Assay: hepatocyte cytotoxicity of TRAIL potentiators – cell-based, primary human hepatocytes, ATPlite luminescence, 24 h, cytotoxicity control for TRAIL sensitizer project, confirmation (AID 1746)
Conditions: for cytotoxicity with TRAIL: at 5 µM (top of the series); for cytotoxicity: stronger effect = higher value
How it was run: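 Material – primary human hepatocytes · Probe or stimulus – TRAIL, 1000 ng/mL final · Doses – compound 1.25–5 µM final · Incubation – 4 h compound pretreatment, then 24 h TRAIL exposure, 37 °C · Detection – ATPlite luminescence · Measure – percent cytotoxicity, sodium azide background signal subtracted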

[1] = compound alone without TRAIL, at 5 µM
[2] = measured here: TRAIL alone reference, dose or concentration not given here

Structure (SMILES) | cytotoxicity with TRAIL [%] | cytotoxicity [1] [%] | cytotoxicity [2] [%]
CSc1nc(-c2ccccc2)nc(C(Cl)Cl)n1 | 68 | 22 | 0
CSc1nc(-c2ccc(C)cc2)nc(C(Cl)Cl)n1 | 67 | 9 | 0
CCSc1nc(-c2ccccc2)nc(C(Cl)Cl)n1 | 73 | 47 | 0
